Experimental data: ChEMBL document CHEMBL1126068, “Renin inhibitors containing C-termini derived from mercaptoheterocycles” (J Med Chem, 1992)

Assays:
Renin = target: T1, Renin (Homo sapiens, UniProt P00797); test: The compound was tested in vitro for inhibition of human plasma renin.; type: cell-free
T1 sequence (P00797 whole entry): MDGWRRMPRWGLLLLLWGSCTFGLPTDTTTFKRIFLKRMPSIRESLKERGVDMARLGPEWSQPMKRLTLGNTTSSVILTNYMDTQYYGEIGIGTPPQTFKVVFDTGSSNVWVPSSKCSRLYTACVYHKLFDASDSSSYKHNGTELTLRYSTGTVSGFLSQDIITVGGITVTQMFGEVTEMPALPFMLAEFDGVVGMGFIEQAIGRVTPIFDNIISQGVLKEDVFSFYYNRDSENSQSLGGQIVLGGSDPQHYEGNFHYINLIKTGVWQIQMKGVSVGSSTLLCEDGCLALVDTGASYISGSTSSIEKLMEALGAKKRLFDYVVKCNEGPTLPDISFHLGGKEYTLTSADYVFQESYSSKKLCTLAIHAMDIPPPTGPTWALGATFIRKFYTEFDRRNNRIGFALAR
Outline: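 Lyophilized human plasma was reconstituted in distilled water on the assay day. Angiotensin I was measured by radioimmunoassay (commercial kit) at pH 7.4 in phosphate buffer, 37 °C, with PMSF to block angiotensinases. Inhibitors came from a 1 mM DMF stock serially diluted to 3–5 concentrations, run in duplicate and averaged. IC50 was calculated by linear regression.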

[1] = Peak change in mean arterial pressure (average) at the dose of 0.40 mg/kg administered through intravenously in Rhesus monkeys.; type: functional, Cercopithecidae, Artery; conditions: dose 0.4 mg/kg; route intravenous
Outline: (§1)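 Conscious male and female rhesus monkeys kept on a low-sodium diet, given furosemide the evening before, and fasted 18 h before and during the study. MAP was read directly and blood drawn for PRA through chronic arterial access ports. Compound was given IV via venous catheter in 0.05% acetic acid/5% dextrose/H2O, 20 min after a vehicle control. Time courses were plotted and peak changes taken; N = 2.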

[2] = Inhibition of plasma renin determined at Peak change in mean arterial pressure at the dose of 0.40 mg/kg administered through intravenously in Rhesus monkeys.; type: functional; conditions: Cercopithecidae, route intravenous; outline: as §1
[3] = Peak change in heart rate (average) at the dose of 0.40 mg/kg administered through intravenously in Rhesus monkeys.; type: functional, Cercopithecidae; conditions: dose 0.4 mg/kg; route intravenous; outline: as §1
[4] = Peak change in heart rate (average) at the dose of 0.44 mg/kg administered through intravenously in Rhesus monkeys.; type: functional, Cercopithecidae; conditions: route intravenous; outline: as §1
[5] = Inhibition of plasma renin determined at Peak change in mean arterial pressure at the dose of 0.44 mg/kg administered through intravenously in Rhesus monkeys.; type: functional; conditions: Cercopithecidae, route intravenous; outline: as §1
[6] = Peak change in mean arterial pressure (average) at the dose of 0.44 mg/kg administered through intravenously in Rhesus monkeys.; type: functional, Cercopithecidae, Artery; conditions: route intravenous; outline: as §1
[7] = Peak change in mean arterial pressure (average) at the dose of 1.19 mg/kg administered through intravenously in Rhesus monkeys.; type: functional, Cercopithecidae, Artery; conditions: route intravenous; outline: as §1
[8] = Peak change in heart rate (average) at the dose of 1.19 mg/kg administered through intravenously in Rhesus monkeys.; type: functional, Cercopithecidae; conditions: route intravenous; outline: as §1
[9] = Inhibition of plasma renin determined at Peak change in mean arterial pressure at the dose of 1.19 mg/kg administered through intravenously in Rhesus monkeys.; type: functional; conditions: Cercopithecidae, route intravenous; outline: as §1
[10] = Peak change in heart rate (average) at the dose of 0.34 mg/kg administered through intravenously in Rhesus monkeys.; type: functional, Cercopithecidae; conditions: route intravenous; outline: as §1
[11] = Peak change in mean arterial pressure (average) at the dose of 0.34 mg/kg administered through intravenously in Rhesus monkeys.; type: functional, Cercopithecidae, Artery; conditions: route intravenous; outline: as §1
[12] = Inhibition of plasma renin determined at Peak change in mean arterial pressure at the dose of 0.34 mg/kg administered through intravenously in Rhesus monkeys.; type: functional; conditions: Cercopithecidae, route intravenous; outline: as §1
[13] = Inhibition of plasma renin determined at Peak change in mean arterial pressure at the dose of 0.88 mg/kg administered through intravenously in Rhesus monkeys.; type: functional; conditions: Cercopithecidae, route intravenous; outline: as §1
[14] = Peak change in heart rate (average) at the dose of 0.88 mg/kg administered through intravenously in Rhesus monkeys.; type: functional, Cercopithecidae; conditions: route intravenous; outline: as §1
[15] = Peak change in mean arterial pressure (average) at the dose of 0.88 mg/kg administered through intravenously in Rhesus monkeys.; type: functional, Cercopithecidae, Artery; conditions: route intravenous; outline: as §1
[16] = Peak change in mean arterial pressure (average) at the dose of 0.42 mg/kg administered through intravenously in Rhesus monkeys.; type: functional, Cercopithecidae, Artery; conditions: route intravenous; outline: as §1
[17] = Peak change in heart rate (average) at the dose of 0.42 mg/kg administered through intravenously in Rhesus monkeys.; type: functional, Cercopithecidae; conditions: route intravenous; outline: as §1
[18] = Inhibition of plasma renin determined at Peak change in mean arterial pressure at the dose of 0.42 mg/kg administered through intravenously in Rhesus monkeys.; type: functional; conditions: Cercopithecidae, route intravenous; outline: as §1
[19] = Peak change in heart rate (average) at the dose of 0.39 mg/kg administered through intravenously in Rhesus monkeys.; type: functional, Cercopithecidae; conditions: route intravenous; outline: as §1
[20] = Peak change in mean arterial pressure (average) at the dose of 0.39 mg/kg administered through intravenously in Rhesus monkeys.; type: functional, Cercopithecidae, Artery; conditions: route intravenous; outline: as §1
[21] = Inhibition of plasma renin determined at Peak change in mean arterial pressure at the dose of 0.39 mg/kg administered through intravenously in Rhesus monkeys.; type: functional; conditions: Cercopithecidae, route intravenous; outline: as §1
[22] = Peak change in heart rate (average) at the dose of 0.35 mg/kg administered through intravenously in Rhesus monkeys.; type: functional, Cercopithecidae; conditions: route intravenous; outline: as §1
[23] = Inhibition of plasma renin determined at Peak change in mean arterial pressure at the dose of 0.35 mg/kg administered through intravenously in Rhesus monkeys.; type: functional; conditions: Cercopithecidae, route intravenous; outline: as §1
[24] = Peak change in mean arterial pressure (average) at the dose of 0.35 mg/kg administered through intravenously in Rhesus monkeys.; type: functional, Cercopithecidae, Artery; conditions: route intravenous; outline: as §1

IC50 (Renin) [nM]	Structure (SMILES)	further results
33	CC(C)(C)OC(=O)N[C@@H](Cc1ccccc1)C(=O)N[C@@H](Cc1c[nH]cn1)C(=O)N[C@@H](CC1CCCCC1)[C@@H](O)CSc1nnnn1CCc1ccc(O)cc1	–
124	Cn1ccnc1SC[C@H](O)[C@H](CC1CCCCC1)NC(=O)[C@H](Cc1c[nH]cn1)NC(=O)[C@H](Cc1ccccc1)NC(=O)OC(C)(C)C	Peak deltaMAP [7]: -8.5 mmHg; Peak deltaHR [8]: -3 beats min-1; inhibition in vivo at 1.19 mg/kg [9]: 75%
3310	CC(C)(C)OC(=O)N[C@@H](Cc1ccccc1)C(=O)N[C@@H](Cc1c[nH]cn1)C(=O)N[C@@H](CC1CCCCC1)[C@@H](O)CSc1nnc(Nc2ccccc2)s1	–
708	CC(C)(C)OC(=O)N[C@@H](Cc1ccccc1)C(=O)N[C@@H](Cc1c[nH]cn1)C(=O)N[C@@H](CC1CCCCC1)[C@@H](O)CSc1ncc2ccccn12	–
31	CC(C)(C)OC(=O)N[C@@H](Cc1ccccc1)C(=O)N[C@@H](Cc1c[nH]cn1)C(=O)N[C@@H](CC1CCCCC1)[C@@H](O)CSc1nnnn1CCc1ccncc1	Peak deltaHR [10]: 1 beats min-1; Peak deltaMAP [11]: -22 mmHg; inhibition in vivo at 0.34 mg/kg [12]: 95%
81	Cn1cnnc1SC[C@H](O)[C@H](CC1CCCCC1)NC(=O)[C@H](Cc1c[nH]cn1)NC(=O)[C@H](Cc1ccccc1)NC(=O)OC(C)(C)C	inhibition in vivo at 0.88 mg/kg [13]: 90%; Peak deltaHR [14]: 17 beats min-1; Peak deltaMAP [15]: -9 mmHg
678	C[n+]1ccc(CCn2nnnc2SC[C@H](O)[C@H](CC2CCCCC2)NC(=O)[C@H](Cc2c[nH]cn2)NC(=O)[C@H](Cc2ccccc2)NC(=O)OC(C)(C)C)cc1	–
39	Cn1c(SC[C@H](O)[C@H](CC2CCCCC2)NC(=O)[C@H](Cc2c[nH]cn2)NC(=O)[C@H](Cc2ccccc2)NC(=O)OC(C)(C)C)nnc1C(F)(F)F	Peak deltaHR [19]: -5 beats min-1; Peak deltaMAP [20]: -11 mmHg; inhibition in vivo at 0.39 mg/kg [21]: 85%
32	Cn1nnnc1SC[C@H](O)[C@H](CC1CCCCC1)NC(=O)[C@H](Cc1c[nH]cn1)NC(=O)[C@H](Cc1ccccc1)NC(=O)OC(C)(C)C	Peak deltaHR [22]: -5 beats min-1; inhibition in vivo at 0.35 mg/kg [23]: 89%; Peak deltaMAP [24]: -9 mmHg

The next lines start with the molecule.

Structure (SMILES)	IC50 (Renin) [nM]	further results
CC(C)(C)OC(=O)N[C@@H](Cc1ccccc1)C(=O)N[C@@H](Cc1cnc[nH]1)C(=O)N[C@@H](CC1CCCCC1)[C@@H](O)CSc1nnnn1CC(=O)O	396	–
CC(C)(C)OC(=O)N[C@@H](Cc1ccccc1)C(=O)N[C@@H](Cc1c[nH]cn1)C(=O)N[C@@H](CC1CCCCC1)[C@@H](O)CS(=O)(=O)c1nnnn1CCc1cc[n+]([O-])cc1	37	Peak deltaMAP [1]: -12 mmHg; inhibition in vivo at 0.4 mg/kg [2]: 98%; Peak deltaHR [3]: 23 beats min-1
CC(C)(C)OC(=O)N[C@@H](Cc1ccccc1)C(=O)N[C@@H](Cc1cnc[nH]1)C(=O)N[C@@H](CC1CCCCC1)[C@@H](O)CSc1nnnn1CC(=O)NCCN1CCOCC1	314	–
CN(C)CCn1nnnc1SC[C@H](O)[C@H](CC1CCCCC1)NC(=O)[C@H](Cc1cnc[nH]1)NC(=O)[C@H](Cc1ccccc1)NC(=O)OC(C)(C)C	145	–
CN(C)CCNC(=O)Cn1nnnc1SC[C@H](O)[C@H](CC1CCCCC1)NC(=O)[C@H](Cc1c[nH]cn1)NC(=O)[C@H](Cc1ccccc1)NC(=O)OC(C)(C)C	1290	–
CC(C)(C)OC(=O)N[C@@H](Cc1ccccc1)C(=O)N[C@@H](Cc1c[nH]cn1)C(=O)N[C@@H](CC1CCCCC1)[C@@H](O)CSc1nnc(C(F)(F)F)n1CCc1ccncc1	41	Peak deltaHR [4]: -1 beats min-1; inhibition in vivo at 0.44 mg/kg [5]: 93%; Peak deltaMAP [6]: -10 mmHg
CC(C)(C)OC(=O)N[C@@H](Cc1ccccc1)C(=O)N[C@@H](Cc1cnc[nH]1)C(=O)N[C@@H](CC1CCCCC1)[C@@H](O)CSc1nnnn1CC(N)=O	448	–
C=CCn1c(SC[C@H](O)[C@H](CC2CCCCC2)NC(=O)[C@H](Cc2c[nH]cn2)NC(=O)[C@H](Cc2ccccc2)NC(=O)OC(C)(C)C)nnc1C(F)(F)F	206	–
CC(C)(C)OC(=O)N[C@@H](Cc1ccccc1)C(=O)N[C@@H](Cc1cnc[nH]1)C(=O)N[C@@H](CC1CCCCC1)[C@@H](O)CSc1ccccn1	198	–
CN1CCN(C(=O)Cn2nnnc2SC[C@H](O)[C@H](CC2CCCCC2)NC(=O)[C@H](Cc2c[nH]cn2)NC(=O)[C@H](Cc2ccccc2)NC(=O)OC(C)(C)C)CC1	359	–
Cn1nc(C(F)(F)F)nc1SC[C@H](O)[C@H](CC1CCCCC1)NC(=O)[C@H](Cc1c[nH]cn1)NC(=O)[C@H](Cc1ccccc1)NC(=O)OC(C)(C)C	392	–
Cc1ccnc(SC[C@H](O)[C@H](CC2CCCCC2)NC(=O)[C@H](Cc2cnc[nH]2)NC(=O)[C@H](Cc2ccccc2)NC(=O)OC(C)(C)C)n1	240	–
CC(C)(C)OC(=O)N[C@@H](Cc1ccccc1)C(=O)N[C@@H](Cc1c[nH]cn1)C(=O)N[C@@H](CC1CCCCC1)[C@@H](O)CSc1nnnn1CCN1CCOCC1	39	Peak deltaMAP [16]: -10.5 mmHg; Peak deltaHR [17]: -8 beats min-1; inhibition in vivo at 0.42 mg/kg [18]: 90%
CC(C)(C)OC(=O)N[C@@H](Cc1ccccc1)C(=O)N[C@@H](Cc1c[nH]cn1)C(=O)N[C@@H](CC1CCCCC1)[C@@H](O)CSC1CCCCC1	289	–
CCOC(=O)Cn1nnnc1SC[C@H](O)[C@H](CC1CCCCC1)NC(=O)[C@H](Cc1cnc[nH]1)NC(=O)[C@H](Cc1ccccc1)NC(=O)OC(C)(C)C	207	–
